≈ marks a conversion by molar mass, not a printed value.
Assays:
Candida albicans = test: Antifungal activity against Candida albicans CA98001; assay type: functional
In short: (§1)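 Growth-inhibition screen against the named strain, following a previously published protocol. The read-out is MIC80, reported in ng mL⁻¹. Fluconazole and itraconazole served as positive controls.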

Aspergillus fumigatus = test: Antifungal activity against Aspergillus fumigatus AF98003; assay type: functional; in short: as §1

| Structure (SMILES) | MIC80 (Candida albicans) [µg/mL] | MIC80 (Aspergillus fumigatus) [µg/mL] |
| --- | --- | --- |
| N#Cc1ccc(CNCC(O)(Cn2cncn2)c2ccc(Cl)cc2Cl)cc1 (stereo not drawn) | 0.0028 (≈ 0.00696 µM) | 4.02 (≈ 9.99 µM) |
| OC(CNCc1ccc(C(F)(F)F)cc1)(Cn1cncn1)c1ccc(Cl)cc1Cl (stereo not drawn) | 0.024 (≈ 0.0539 µM) | 24 (≈ 54 µM) |
| CN(Cc1ccc([N+](=O)[O-])cc1)CC(O)(Cn1cncn1)c1ccc(Cl)cc1Cl (stereo not drawn) | 0.0006 (≈ 0.00138 µM) | 1.96 (≈ 4.49 µM) |
| CN(Cc1ccc(C#N)cc1)CC(O)(Cn1cncn1)c1ccc(Cl)cc1Cl (stereo not drawn) | 0.00037 (≈ 0.000889 µM) | 2.41 (≈ 5.79 µM) |
| CN(Cc1ccc(C(F)(F)F)cc1)CC(O)(Cn1cncn1)c1ccc(Cl)cc1Cl (stereo not drawn) | 0.03 (≈ 0.0653 µM) | 21.1 (≈ 46 µM) |
| O=[N+]([O-])c1ccc(CNCC(O)(Cn2cncn2)c2ccc(Cl)cc2Cl)cc1 (stereo not drawn) | 0.006 (≈ 0.0142 µM) | 27 (≈ 64 µM) |
| Nc1ccc(CNCC(O)(Cn2cncn2)c2ccc(Cl)cc2Cl)cc1 (stereo not drawn) | 18.8 (≈ 48 µM) | 3.06 (≈ 7.8 µM) |
| CN(Cc1ccc(N)cc1)CC(O)(Cn1cncn1)c1ccc(Cl)cc1Cl (stereo not drawn) | 0.029 (≈ 0.0714 µM) | 2.32 (≈ 5.71 µM) |
| OC(Cn1cncn1)(Cn1cncn1)c1ccc(F)cc1F [FLUCONAZOLE] | 0.19 (≈ 0.62 µM) |  |
| CCC(C)n1ncn(-c2ccc(N3CCN(c4ccc(OC[C@H]5CO[C@](Cn6cncn6)(c6ccc(Cl)cc6Cl)O5)cc4)CC3)cc2)c1=O (stereo partly drawn) [ITRACONAZOLE] |  | 0.42 (≈ 0.595 µM) |
